Measurements of several laboratories.
Observed: cell growth or viability

SMILES | cell line | assay | conditions | CC50 [µM]
Nc1nc2c(ncn2COCCO)c(=O)[nH]1 | HFF | ATP luminescence | 14 days | > 150
O=c1[nH]c2sc(-c3ccc(Cl)cc3)cc2c(=O)n1O | HFF | MTS | 7 days | > 50
Nc1nc(O)c2ncn(COC(CO)CO)c2n1 | HFF | ATP luminescence | – | > 150
Cc1ccc(-c2nc(C#N)c(N(C)S(=O)(=O)c3ccc(C)cc3)o2)cc1 | HFF | ATP luminescence | – | 83.8
O=c1[nH]c2cc(-c3ccccc3)sc2c(=O)n1O | HFF | MTS | 7 days | > 50
C[C@H]1[C@@H](O)O[C@@H]2O[C@@]3(C)CC[C@H]4[C@H](C)CC[C@@H]1[C@@]24OO3 | J774 | ATP luminescence | 72 h | 51.3
O=C(CN1C(=O)Cc2c([nH]c3ccc(Br)cc23)-c2ccc(Cl)cc21)NCCN1CCNCC1 | J774 | WST-1 | 24 h | ≥ 100
O=S(=O)(c1ccc(Cl)cc1)c1nc(-c2ccccc2)oc1S(=O)(=O)c1ccc(Cl)cc1 | HFF | ATP luminescence | – | 86.2
CNC(=O)CN1C(=O)Cc2c([nH]c3ccc(Br)cc23)-c2ccc(Cl)cc21 | J774 | WST-1 | 24 h | ≤ 100
O=c1[nH]c2cc(-c3ccccc3)ccc2c(=O)n1O | HFF | MTS | 7 days | 29
N#Cc1nc(-c2ccccc2)oc1N1CCCC1CO (stereo not drawn) | HFF | ATP luminescence | – | > 150
O=C1Cc2c([nH]c3ccc(Br)cc23)-c2ccc(Cl)cc2N1 | J774 | WST-1 | 24 h | > 200
